From ChEMBL document CHEMBL4311947, “Discovery of Novel Naphthylphenylketone and Naphthylphenylamine Derivatives as Cell Division Cycle 25B (CDC25B) Phosphatase Inhibitors: Design, Synthesis, Inhibition Mechanism, and in Vitro Efficacy against Melanoma Cell Lines” (J Med Chem, 2019)
The source made the active and inactive calls. No cut-off for these calls is given here.

Experiments:
A2058 [1] = assay: Cytotoxicity against human A2058 cells at 50 uM after 24 hrs by MTT assay; type: functional, cell-based
Method in brief: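 Cells seeded at 4×10^4/well, treated 24 h after plating with inhibitor or 0.5% (v/v) DMSO vehicle for 24, 48 or 72 h. MTT added, 3 h at 37°C under 5% CO2, formazan solubilised, absorbance at 570 nm. Viability in arbitrary units, mean ± SE of at least three independent experiments versus control. Cells grown in DMEM/10% FBS at 37°C, 5% CO2; BJ-5ta cultured in 4:1 DMEM/Medium 199 with hygromycin B.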

[2] = molecular target: T1, M-phase inducer phosphatase 2 (Homo sapiens) (UniProt P30305); assay: Inhibition of CDC25B in human A375 cells assessed as increase in phosphorylated cdk1 level at 10 uM after 8 hrs by Western blot analysis; type: cell-based
T1 sequence (whole entry): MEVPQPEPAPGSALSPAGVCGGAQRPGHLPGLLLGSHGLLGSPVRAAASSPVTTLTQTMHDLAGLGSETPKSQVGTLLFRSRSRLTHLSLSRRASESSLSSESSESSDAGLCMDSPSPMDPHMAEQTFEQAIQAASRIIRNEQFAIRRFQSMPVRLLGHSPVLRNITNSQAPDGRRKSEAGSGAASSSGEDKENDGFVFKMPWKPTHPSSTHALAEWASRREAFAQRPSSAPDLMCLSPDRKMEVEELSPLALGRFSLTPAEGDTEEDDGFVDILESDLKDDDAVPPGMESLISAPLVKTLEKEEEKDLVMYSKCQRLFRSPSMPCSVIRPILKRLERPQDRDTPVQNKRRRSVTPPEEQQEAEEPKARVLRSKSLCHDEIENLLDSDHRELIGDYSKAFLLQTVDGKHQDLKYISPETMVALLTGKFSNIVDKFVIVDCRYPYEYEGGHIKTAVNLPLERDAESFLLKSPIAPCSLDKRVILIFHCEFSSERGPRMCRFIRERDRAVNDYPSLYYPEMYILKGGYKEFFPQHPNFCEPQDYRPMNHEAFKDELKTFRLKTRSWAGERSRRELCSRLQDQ
Method in brief: (§1)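 After 24 h at 3×10^5 cells, 8 h treatment with 10 µM inhibitor or 0.5% DMSO. Lysis in ice-cold modified RIPA with Na3VO4, NaF and protease inhibitors; Bradford-normalised equal protein on 12% SDS-PAGE. Rabbit polyclonal anti-p-Cdk1 overnight at 4°C, HRP secondary, ECL detection; β-actin loading control.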

[3] = molecular target: T2, M-phase inducer phosphatase 3 (Homo sapiens, UniProt P30307); assay: Inhibition of N-terminal His6-tagged human CDC25C (280 to 454 residues) expressed in Escherichia coli BL21(DE3) cells using OMFP as substrate by double reciprocal Lineweaver-Burk plot analysis
T2 sequence (P30307 whole entry): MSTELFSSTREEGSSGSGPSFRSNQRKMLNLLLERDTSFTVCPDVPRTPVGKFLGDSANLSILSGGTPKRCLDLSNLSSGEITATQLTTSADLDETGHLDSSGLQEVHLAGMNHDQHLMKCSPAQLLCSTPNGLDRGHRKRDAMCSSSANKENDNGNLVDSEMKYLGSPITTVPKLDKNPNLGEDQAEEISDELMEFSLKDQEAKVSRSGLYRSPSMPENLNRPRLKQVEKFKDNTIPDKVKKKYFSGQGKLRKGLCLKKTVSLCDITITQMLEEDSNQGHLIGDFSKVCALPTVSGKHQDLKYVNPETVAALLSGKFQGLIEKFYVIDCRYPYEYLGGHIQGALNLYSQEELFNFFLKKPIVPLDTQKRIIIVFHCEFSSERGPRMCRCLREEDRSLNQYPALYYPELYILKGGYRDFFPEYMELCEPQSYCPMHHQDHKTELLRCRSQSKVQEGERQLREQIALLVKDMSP
Method in brief: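 Recombinant CDC25 form (15–25 nM) in 20 mM Tris-HCl pH 7.8, 0.5 mM TCEP, 1% (v/v) DMSO, with or without inhibitor. Reaction started with 0.5–25 µM OMFP; O-methylfluorescein formation followed continuously at 30°C (ex 485/em 530 nm). Initial rates (AU/min) analysed in Lineweaver-Burk plots for Vmax, KM and mechanism; Ki averaged from at least three independent experiments, only roughly estimated for mixed inhibition.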

A2058 [4] = assay: Induction of cell cycle arrest in human A2058 cells assessed as decrease in accumulation at G0/G1 phase at 10 uM after 8 hrs by propidium iodide staining based flow cytometric method; type: functional
Method in brief: (§2)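 Seeded at 3×10^5 cells/well for 24 h at 37°C, then exposed to 10 µM inhibitor or 0.5% (v/v) DMSO for 8 or 16 h. Trypsin-harvested, fixed in cold 70% ethanol at -20°C for 1 h, stained 30 min at 4°C with 50 µg/mL PI in non-lysis solution. Phase distribution (sub-G1, G0/G1, S, G2/M) read by FACScan; triplicate experiments, mean ± SE.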

[5] = molecular target: T1, M-phase inducer phosphatase 2 (Homo sapiens); assay: Inhibition of N-terminal His6-tagged human CDC25B (377 to 550 residues) expressed in Escherichia coli BL21(DE3) cells at 10 uM by spectrofluorimetric analysis
[6] = molecular target: T1, M-phase inducer phosphatase 2 (Homo sapiens); assay: Inhibition of CDC25B in human A2058 cells assessed as increase in phosphorylated cdk1 level at 10 uM after 8 hrs by Western blot analysis; type: cell-based; method in brief: as §1
A-375 = assay: Induction of cell cycle arrest in human A375 cells assessed as decrease in accumulation at G0/G1 phase at 10 uM after 8 hrs by propidium iodide staining based flow cytometric method; type: functional; method in brief: as §2
A2058 [7] = assay: Induction of cell cycle arrest in human A2058 cells assessed as increase in accumulation at G2/M phase at 10 uM after 16 hrs by propidium iodide staining based flow cytometric method; type: functional; method in brief: as §2
A2058 [8] = assay: Induction of cell cycle arrest in human A2058 cells assessed as increase in accumulation at G2/M phase at 10 uM after 8 hrs by propidium iodide staining based flow cytometric method; type: functional; method in brief: as §2

inhibition [2]: Active | Ki [3]: 1900 nM | inhibition [5]: inactive | inhibition [6]: Active
Structure (SMILES): CCOC(=O)c1cccc(Nc2cc(OC)cc3ccccc23)c1
Activity (A2058 [1]): Active | Activity (A2058 [4]): Active | Activity (A-375): Active | Activity (A2058 [7]): Active | Activity (A2058 [8]): Active
